The results in this text go back to ChEMBL document CHEMBL4340513, “Dual-targeting Rutaecarpine-NO donor hybrids as novel anti-hypertensive agents by promoting release of CGRP” (Eur J Med Chem, 2019).

Molecules are shown by their SMILES. pEC50: −log10 of the molar value. Calls of active or inactive are those of the source. The rule behind the calls is not given here.

The subject of assay [1] is Aorta. The assay can be described thus: Vasodilating activity in Sprague-Dawley rat aortic rings assessed as reduction in phenylephrine-induced contractions. Format: functional, tissue-based. An outline of the steps: (§1)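 Thoracic aorta rings (4 mm) from male SD rats (250-300 g, chloral hydrate anesthesia), cleaned of fat and connective tissue and held at 2 g resting force in Krebs' solution. After KCl response, washout and 30 min re-equilibration, rings got L-cysteine (1 µM final, 10 min), then phenylephrine contraction (2 µM final). Cumulative concentration–response curve at 10^-9–10^-6 M final gave EC50. DMSO ≤0.1%.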

The test system of assay [2] is Aorta. Put plainly: Vasodilating activity in Sprague-Dawley rat aortic rings assessed as reduction in phenylephrine-induced contractions relative to control. The assay is classed as functional. The method in brief: as §1
Assay [3] deals with Aorta. Put plainly: Vasodilating activity in Sprague-Dawley rat aortic rings assessed as reduction in phenylephrine-induced contractions at 1:1 ratio of test compound to furoxan. The assay is classed as functional, tissue-based.
In assay [4] the test system is Aorta. Put plainly: Vasodilating activity in Sprague-Dawley rat aortic rings assessed as reduction in phenylephrine-induced contractions at 1:1 ratio of test compound to furoxan relative to control. The assay is classed as functional.
Assay [5] deals with Rattus norvegicus. Put plainly: Increase in CGRP level in Sprague-Dawley rat blood at 20 to 40 mg/kg, ip by ELISA. The assay is classed as functional, organism-based. The method in brief: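 Rat serum CGRP was quantified with a commercial CGRP ELISA kit per the manufacturer. Optical density was read at 450 nm and concentrations were expressed as pg/mL.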
Assay [6] deals with Aorta. The assay can be described thus: Vasodilating activity in Sprague-Dawley rat aortic rings assessed as reduction in phenylephrine-induced contractions in presence of L-cysteine and TRPV1 antagonist capsazepine. Format: functional, tissue-based. An outline of the steps:
(§2)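 SD rat aortic rings were prepared as for the standard ring assay and randomly grouped. They were preincubated 10 min with L-cysteine (1 µM final) alone or with HC030031 (10 µM), capsazepine (10 µM), both, or CGRP(8-37) (10 µM, in water), all final. Phenylephrine contraction (2 µM final) preceded a cumulative concentration–response curve at 10^-9–10^-6 M final. Mean, n = 5.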

Assay [7] relates to Aorta. Put plainly: Vasodilating activity in Sprague-Dawley rat aortic rings assessed as reduction in phenylephrine-induced contractions in presence of L-cysteine and TRPA1 antagonist HC030031. The assay is classed as functional, tissue-based. The method in brief: as §2
In assay [8] the test system is Aorta. The assay can be described thus: Vasodilating activity in Sprague-Dawley rat aortic rings assessed as reduction in phenylephrine-induced contractions in presence of L-cysteine and CGRP receptor antagonist CGRP(8 to 37). Format: functional, tissue-based. The method in brief: as §2
The subject of assay [9] is Rattus norvegicus. Put plainly: Antihypertensive activity in carotid cannulated Sprague-Dawley rat assessed as reduction in systolic arterial pressure at 20 to 40 mg/kg, ip measured within 2 hrs relative to rutaecarpine. The assay is classed as functional, organism-based. The method in brief:
(§3)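 Male SD rats (250-300 g) under sodium pentobarbital (40 mg/kg, 10 mg/kg supplements), kept at 37°C and tracheotomized. The right carotid artery was cannulated to a pressure transducer. Once pressure was stable, compounds suspended in sodium carboxymethyl cellulose were given i.p. at 20 or 40 mg/kg. Arterial pressure was recorded continuously for 2 h to derive its decrease.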

Assay [10] deals with Rattus norvegicus. The assay can be described thus: Antihypertensive activity in carotid cannulated Sprague-Dawley rat assessed as reduction in diastolic arterial pressure at 20 to 40 mg/kg, ip measured within 2 hrs relative to rutaecarpine. The assay is classed as functional, organism-based. The method in brief:
as §3

For the compound `O=c1c2cc(OCCOCCOCCNCc3c(-c4ccsc4)no[n+]3[O-])ccc2nc2n1CCc1c-2[nH]c2ccccc12`, in the assay on Aorta [1], the pEC50 (usually the EC50 on a negative log10 scale, so that one unit is a factor of ten) is 7.51. Besides, the Emax (commonly the greatest response seen or fitted, relative to the assay's reference) in the assay on Aorta [2] worked out at 73.6%.

Consider `CC(C)c1ccc(-c2no[n+]([O-])c2CNCCOCCOCCOc2ccc3nc4n(c(=O)c3c2)CCc2c-4[nH]c3ccccc23)cc1`, for which the pEC50 in the assay on Aorta [1] was 5.59. Also, the Emax with Aorta [2] was 40.9%.

For `O=c1c2cc(OCCOCCNCc3c(-c4ccccc4)no[n+]3[O-])ccc2nc2n1CCc1c-2[nH]c2ccccc12`, the pEC50 in the assay with Aorta [1] was 7.82. Moreover, in the assay with Aorta [2], the Emax was found to be 81.4%.

With `O=c1c2cc(OCCOCCOCCNCc3c(-c4cccc(F)c4)no[n+]3[O-])ccc2nc2n1CCc1c-2[nH]c2ccccc12`, in the assay on Aorta [1], the pEC50 was 6.80. Moreover, the Emax in the assay on Aorta [2] was 77.3%.

Consider `O=c1c2ccccc2nc2n1CCc1c-2[nH]c2ccc(OCCOCCOCCNCc3c(-c4ccccc4)no[n+]3[O-])cc12`, for which the pEC50 in the assay with Aorta [1] is 6.95. The Emax in the assay with Aorta [2] came to 64.2%.

On to `O=c1c2cc(OCCOCCOCCNCc3c(-c4ccccc4)no[n+]3[O-])ccc2nc2n1CCc1c-2[nH]c2ccccc12`, for which, in the assay with Aorta [1], the pEC50 is 6.11. In addition, in the assay with Aorta [2], the Emax came out at 54.6%.

As for `O=c1c2cc(OCCOCCOCCNCc3c(-c4ccoc4)no[n+]3[O-])ccc2nc2n1CCc1c-2[nH]c2ccccc12`, the pEC50 in the assay with Aorta [1] is 4.65. In addition, the Emax in the assay on Aorta [2] was 30.6%.

Consider `O=c1c2ccccc2nc2n1CCc1c-2[nH]c2ccccc12` [RUTAECARPINE], for which the pEC50 in the assay with Aorta [3] is 7.53; with Aorta [1] it was 6.81. Besides, the Emax was found to be 66.3% in the assay on Aorta [2] and 75.3% in the assay with Aorta [4]. Besides, the outcome in the assay on Rattus norvegicus [5] was inactive.

Consider `O=c1c2ccccc2nc2n1CCc1c-2n(CCOCCOCCNCc2c(-c3ccccc3)no[n+]2[O-])c2ccccc12`, for which the pEC50 in the assay with Aorta [1] is 5.69. Also, the Emax in the assay on Aorta [2] is 43.2%.

Turning to `CCOc1ccccc1-c1no[n+]([O-])c1CNCCOCCOCCOc1ccc2nc3n(c(=O)c2c1)CCc1c-3[nH]c2ccccc12`, the negative-log EC50 (pEC50) with Aorta [1] was 6.94. In addition, in the assay on Aorta [2], the Emax stood at 69.9%.

On to `O=c1c2cc(OCc3c(-c4ccccc4)no[n+]3[O-])ccc2nc2n1CCc1c-2[nH]c2ccccc12`, for which, in the assay on Aorta [1], the pEC50 is 7.88. Besides, the Emax in the assay on Aorta [2] was 85.2%. In addition, the outcome with Aorta [6], in the assay with Aorta [7], with Aorta [8] and in the assay on Rattus norvegicus [5] was inactive. The outcome with Rattus norvegicus [9] and with Rattus norvegicus [10] was Active.

Take `O=c1c2cc(OCCOCCOCCNCc3c(-c4cccc5ccccc45)no[n+]3[O-])ccc2nc2n1CCc1c-2[nH]c2ccccc12`: the pEC50 in the assay on Aorta [1] was 5.85. Besides, the Emax with Aorta [2] turned out to be 45.3%.
